Measurements published in ChEMBL document CHEMBL1944523, “Benzimidazolones: a new class of selective peroxisome proliferator-activated receptor γ (PPARγ) modulators” (J Med Chem, 2011).
Activity calls are given as the source filed them. The rule behind the calls is not given here.

Key:
Mus musculus [1] = assay: Antidiabetic activity in db/db C57BLKS/J-m +/+ Leprdb mouse assessed as reduction of glucose level at 10 mg/kg, po qd for 10 days measured on 11 relative to control; assay type: functional; set-up: scale not given: the % may be the effect or the level left
How it was run: (§1)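 Male db/db (C57BLKS/J-m +/+Leprdb) mice, 12−13 weeks old, seven per group, chow and water freely available; once-daily oral gavage in 0.25% methylcellulose vehicle for 11 days. Tail blood drawn just before next dose on days 0, 4, 7 and 11 for plasma glucose. Value is percent correction versus vehicle control; mean of n = 7; rosiglitazone 10 mpk positive control.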

COS-1 = assay: Binding affinity to human PPARgamma LBD Y473A mutant expressed in COS1 cells co-expressing GAL4 by scintillation proximity assay; assay type: cell-based
[2] = molecular target: T1, Peroxisome proliferator-activated receptor gamma (Homo sapiens) (UniProt P37231); assay: Binding affinity to human wild type PPARgamma LBD expressed in COS1 cells co-expressing GAL4 by scintillation proximity assay; assay type: cell-based; details: COS-1
T1 sequence (whole entry): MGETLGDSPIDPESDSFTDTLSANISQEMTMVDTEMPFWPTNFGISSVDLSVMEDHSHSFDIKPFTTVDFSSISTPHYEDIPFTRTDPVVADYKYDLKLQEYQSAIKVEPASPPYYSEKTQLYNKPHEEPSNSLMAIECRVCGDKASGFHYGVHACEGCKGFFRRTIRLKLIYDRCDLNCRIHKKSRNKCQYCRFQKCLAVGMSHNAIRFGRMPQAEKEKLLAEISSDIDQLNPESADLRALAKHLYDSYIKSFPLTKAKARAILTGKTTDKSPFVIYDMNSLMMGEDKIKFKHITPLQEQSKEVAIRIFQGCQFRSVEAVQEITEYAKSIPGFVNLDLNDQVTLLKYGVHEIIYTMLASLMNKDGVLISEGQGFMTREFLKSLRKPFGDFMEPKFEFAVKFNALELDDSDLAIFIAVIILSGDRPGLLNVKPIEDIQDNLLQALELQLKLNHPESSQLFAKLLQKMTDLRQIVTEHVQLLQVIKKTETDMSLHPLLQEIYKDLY

[3] = molecular target: T1, Peroxisome proliferator-activated receptor gamma (Homo sapiens); assay: Agonist activity at human PPARgamma expressed in COS-1 cells co-expressing with Gal4 by transactivation assay relative to rosiglitazone; assay type: functional, cell-based
How it was run: (§2)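 GAL4-PPAR chimeric receptor transactivation in transiently co-transfected COS-1 cells with a GAL4-responsive reporter; potency as EC50 and maximum activation expressed relative to rosiglitazone; triplicate, mean reported.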

[4] = molecular target: T2, Peroxisome proliferator-activated receptor gamma (Homo sapiens, UniProt P37231); assay: Binding affinity to human PPARgamma by scintillation proximity assay
T2 sequence (P37231 whole entry): T1 sequence (whole entry)
How it was run: (§3)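 Scintillation proximity binding assay on PPAR receptors giving IC50; mean of three determinations.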

Rattus norvegicus [5] = assay: Dose normalized AUC in rat at 2 mg/kg, po by LC-MS/MS analysis; assay type: ADME, organism-based; set-up: dose 2 mg/kg, route oral; details: in vivo
How it was run: (§4)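 Rat pharmacokinetics: 2 mpk oral in 5% methylcellulose, 0.5 mpk iv in ethanol/PEG400/water (1/4/5). Blood sampled at set intervals; plasma acidified with 0.5 M formate buffer pH 3.0, acetonitrile-precipitated, quantified by LC−MS−MS against spiked control-plasma calibration curves.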

[6] = Half life in rat at 0.5 mg/kg, iv and 2 mg/kg, po by LC-MS/MS analysis; assay type: ADME, organism-based; details: in vivo; how it was run: as §4
Rattus norvegicus [7] = assay: Plasma clearance in rat at 0.5 mg/kg, iv and 2 mg/kg, po by LC-MS/MS analysis; assay type: ADME, organism-based; details: in vivo; how it was run: as §4
[8] = molecular target: T2, Peroxisome proliferator-activated receptor gamma; assay: Partial agonist activity at human PPARgamma LBD assessed as activation of PGC1 by HTRF assay; assay type: functional
[9] = molecular target: T3, Peroxisome proliferator-activated receptor delta (Homo sapiens, UniProt Q03181); assay: Binding affinity to PPARdelta by scintillation proximity assay; how it was run: as §3
T3 sequence (Q03181 whole entry): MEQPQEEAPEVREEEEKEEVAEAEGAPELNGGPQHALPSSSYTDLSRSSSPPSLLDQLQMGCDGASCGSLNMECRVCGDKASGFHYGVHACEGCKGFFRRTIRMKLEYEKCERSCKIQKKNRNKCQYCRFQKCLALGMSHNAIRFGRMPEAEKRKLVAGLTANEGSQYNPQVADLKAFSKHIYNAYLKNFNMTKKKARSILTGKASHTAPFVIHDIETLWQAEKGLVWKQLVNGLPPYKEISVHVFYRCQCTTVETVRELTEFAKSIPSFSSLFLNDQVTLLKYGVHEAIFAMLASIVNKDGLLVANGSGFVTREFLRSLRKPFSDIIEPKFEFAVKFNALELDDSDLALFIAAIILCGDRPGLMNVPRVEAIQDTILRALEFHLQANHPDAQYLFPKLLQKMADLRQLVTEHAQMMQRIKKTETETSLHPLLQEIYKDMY

[10] = molecular target: T2, Peroxisome proliferator-activated receptor gamma; assay: Partial agonist activity at human PPARgamma LBD assessed as activation of PBP by HTRF assay; assay type: functional
Mus musculus [11] = assay: Antidiabetic activity in db/db C57BLKS/J-m +/+ Leprdb mouse assessed as reduction of glucose level at 30 mg/kg, po qd for 10 days measured on 11 relative to control; assay type: functional; set-up: scale not given: the % may be the effect or the level left; how it was run: as §1
[12] = molecular target: T2, Peroxisome proliferator-activated receptor gamma; assay: Partial agonist activity at human PPARgamma LBD assessed as activation of CBP1-453 by HTRF assay; assay type: functional
[13] = Oral bioavailability in rat at 2 mg/kg by LC-MS/MS analysis; assay type: ADME, organism-based; details: in vivo; how it was run: as §4
[14] = molecular target: T4, Peroxisome proliferator-activated receptor alpha (Homo sapiens, UniProt Q07869); assay: Binding affinity to human PPARalpha expressed in COS-1 by scintillation proximity assay; how it was run: as §3
T4 sequence (Q07869 whole entry): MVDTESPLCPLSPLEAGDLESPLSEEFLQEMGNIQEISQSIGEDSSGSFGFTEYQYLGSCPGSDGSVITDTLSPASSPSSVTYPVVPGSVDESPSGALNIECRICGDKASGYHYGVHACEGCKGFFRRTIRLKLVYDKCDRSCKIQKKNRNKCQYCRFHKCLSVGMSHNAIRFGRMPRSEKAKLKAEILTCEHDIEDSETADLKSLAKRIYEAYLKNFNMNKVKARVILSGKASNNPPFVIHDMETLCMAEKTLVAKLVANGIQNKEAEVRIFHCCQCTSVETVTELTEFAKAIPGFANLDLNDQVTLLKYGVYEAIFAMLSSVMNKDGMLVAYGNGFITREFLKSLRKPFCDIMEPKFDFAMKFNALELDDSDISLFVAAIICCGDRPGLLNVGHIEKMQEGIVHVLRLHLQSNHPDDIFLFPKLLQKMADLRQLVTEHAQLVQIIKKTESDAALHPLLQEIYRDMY

[15] = molecular target: T2, Peroxisome proliferator-activated receptor gamma; assay: Agonist activity at human PPARgamma expressed in COS-1 cells co-expressing with Gal4 by transactivation assay; assay type: functional, cell-based; how it was run: as §2
[16] = molecular target: T2, Peroxisome proliferator-activated receptor gamma; assay: Partial agonist activity at human PPARgamma LBD assessed as activation of Src-1 by HTRF assay; assay type: functional
[17] = Drug uptake in db/db C57BLKS/J-m +/+ Leprdb mouse at 10 mg/kg, po qd for 10 days measured in day 11 by LC-MS/MS analysis; assay type: ADME, organism-based; set-up: dose 10 mg/kg, route oral; details: in vivo
How it was run: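 Male db/db (C57BLKS/J-m +/+Leprdb) mice aged 12−13 weeks, seven per group, gavaged once daily with compound in 0.25% methylcellulose vehicle. Total compound exposure measured at study end: plasma acidified with 0.5 M formate buffer pH 3.0, protein precipitated with acetonitrile, quantified by LC−MS−MS against calibration curves in control plasma.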

Compound | Activity (Mus musculus [1]) | Activity (COS-1) | Activity [2] | Emax [3] | IC50 [4] | AUC/dose (Rattus norvegicus [5]) | half-life [6] | clearance (Rattus norvegicus [7]) | EC50 [8] | IC50 [9] | EC50 [10] | Activity (Mus musculus [11]) | EC50 [12] | bioavailability [13] | IC50 [14] | EC50 [15] | EC50 [16] | AUC at 240 h [17]
C[C@]1(c2cccc(Cn3c(=O)n(-c4noc5cc(Cl)ccc45)c4ccccc43)c2)OC(=O)NC1=O | 84% | Active | Active | 101% |  |  |  |  |  |  |  |  |  |  |  |  |  | 
COc1ccc2c(-n3c(=O)n(Cc4cc(O[C@H](C)C(=O)O)ccc4Cl)c4ccccc43)noc2c1 |  |  |  | 50% | 13.7 nM | 5 µM·kg·h/mg | 6.9 h | 7.3 mL/min/kg | 8 nM | > 50000 nM | 11 nM | 30% | 11 nM | 97% | > 50000 nM | 51.1 nM | > 50000 nM | 
CN(CCOc1ccc(C[C@H](OCC(F)(F)F)C(=O)O)cc1)c1nc2ccccc2o1 |  |  |  |  |  |  |  |  | 1 nM |  | 1 nM |  | 1 nM |  |  |  | 2 nM | 
Cc1c(C(=O)c2ccc(Cl)cc2)c2ccc(OC(F)(F)F)cc2n1Cc1cccc(O[C@@H](C(=O)O)C(C)C)c1 |  |  |  |  |  |  |  |  | 5 nM |  | 6 nM |  | 7 nM |  |  |  | 9 nM | 
COc1ccc2c(-n3c(=O)n(Cc4cc(O[C@H](C)C(=O)O)ccc4Cl)c4cc(C(F)(F)F)ccc43)noc2c1 |  |  |  | 26% | 9.1 nM |  |  |  |  | > 50000 nM |  |  |  |  | > 50000 nM | 102 nM |  | 
C[C@@H](Oc1cc(Cn2c(=O)n(-c3ccc(C(C)(C)C)cc3)c3ccc(C(F)(F)F)cc32)ccc1Cl)C(=O)O |  |  |  | 15% | 161 nM |  |  |  | 460 nM | > 50000 nM | 440 nM |  | 480 nM |  | > 50000 nM | 135 nM | > 50000 nM | 
COc1ccc2c(-n3c(=O)n(Cc4ccc(Cl)c(O[C@H](C)C(=O)O)c4)c4ccccc43)noc2c1 |  |  |  | 31% | 6.9 nM | 1.5 µM·kg·h/mg | 5 h | 11.4 mL/min/kg | 2 nM | > 50000 nM | 3 nM | 39% | > 50000 nM | 48% | > 50000 nM | 28.1 nM | > 50000 nM | 576 µM·h
COc1ccc2c(-n3c(=O)n(Cc4ccc(Cl)c(O[C@H](C)C(=O)O)c4)c4ccc(OC(F)(F)F)cc43)noc2c1 |  |  |  | 31% | 4.1 nM |  |  |  |  | > 50000 nM |  |  |  |  | > 50000 nM | 13.2 nM |  | 
C[C@@H](Oc1cc(Cn2c(=O)n(Cc3ccc(Cl)cc3)c3ccc(C(F)(F)F)cc32)ccc1Cl)C(=O)O |  |  |  | 17% | 4800 nM |  |  |  |  | > 50000 nM |  |  |  |  | > 50000 nM | 3000 nM |  | 
Cc1c(C(=O)c2ccc(Cl)cc2)c2ccc(OC(F)(F)F)cc2n1Cc1cccc(O[C@H](C)C(=O)O)c1 |  |  |  |  |  |  |  |  | 5 nM |  | 5 nM |  | 6 nM |  |  |  | > 50000 nM | 
C[C@@H](Oc1cc(Cn2c(=O)n(C(=O)c3ccc(Cl)cc3)c3ccc(C(F)(F)F)cc32)ccc1Cl)C(=O)O |  |  |  | 21% | 255 nM |  |  |  |  | > 50000 nM |  |  |  |  | > 50000 nM | 489 nM |  | 
C[C@@H](Oc1cc(Cn2c(=O)n(-c3noc4cc(Cl)ccc34)c3ccc(C(F)(F)F)cc32)ccc1Cl)C(=O)O |  |  |  | 32% | 68 nM |  |  |  | 3240 nM | > 50000 nM | > 50000 nM |  | > 50000 nM |  | > 50000 nM | 200 nM | > 50000 nM | 
Cc1cccc2c(-n3c(=O)n(Cc4ccc(Cl)c(O[C@H](C)C(=O)O)c4)c4cc(C(F)(F)F)ccc43)noc12 |  |  |  | 25% | 9.2 nM |  |  |  |  | > 50000 nM |  |  |  |  | > 50000 nM | 4.1 nM |  | 
COc1ccc2c(-n3c(=O)n(Cc4cc([C@@]5(C)OC(=O)NC5=O)ccc4Cl)c4cc(C(F)(F)F)ccc43)noc2c1 |  |  |  | 28% | 7.7 nM |  |  |  |  | > 50000 nM |  |  |  |  | > 50000 nM | 17 nM |  | 
